Reference: paper PMC3269312 (International journal of inorganic chemistry, 2011)

What was measured:
[1] = system: ct-DNA; assay: Fluorescence competition experiment with ethidium bromide; type: binding, calf
How it was run: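 Ethidium bromide is pre-bound to calf-thymus DNA, and the intercalated adduct is excited near 520 nm. Test compound is added as quencher, and the loss of adduct emission is followed. Relative fluorescence (F0/F) is plotted against quencher concentration per the Stern-Volmer equation, giving the quenching constant.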

[2] = system: ct-DNA; details: cited from earlier work

Row | Molecule | KSV, Stern-Volmer quenching constant ([1]; EB-DNA adduct, λex = 520 nm, [EB] = 0.33 μM, [DNA] = 10 μM, 298 K) | apparent binding constant (Kapp) with ct-DNA ([1]; from [complex] at 50% of initial EB-DNA fluorescence, KEB = 1.2 × 10^6 M^−1) [M⁻¹] | KEB, binding constant of EB to DNA [2] [M⁻¹]
1 | Zn(acnTSC)2Cl2 [Complex 1] | (7.48 ± 0.29) × 10^3 M^−1 | 3530 | 
2 | CC[n+]1c(-c2ccccc2)c2cc(N)ccc2c2ccc(N)cc21 [EB, ethidium bromide] |  |  | 1.2e+06
